Source: PubChem
Most compounds without a hit are left out; they make up all but 1.8% or so of the library.
LEDGF integ inh – blocks HIV-1 LEDGF/p75-dependent DNA integration; inhibition, % at 3.7 µM; TR-FRET IN-LEDGF/p75 DNA integration, Eu/Cy5; 370,000 compounds, 0.64% hits;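 active = inhibition above the screen-wide mean plus 3 SD, cut at about 13% in these data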;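 also: signal is the Cy5 over europium emission ratio at 671 and 618 nm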
UHRF1 binding – human UHRF1 methylated DNA binding inhibitors; UHRF1 binding to methylated oligo, TR-FRET; Q96T88; inhibition, % at 4.4 µM; AID 687016; 370,000 compounds, 0.75% hits; in the data active = inhibition above about 21%;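 also: UHRF1 SRA domain binding a hemimethylated CpG hairpin DNA probe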
NSD2 HMT inh – blocks human histone methyltransferase NSD2. O96028. NSD2 peptide methylation, AlphaScreen, 120 min. inhibition, % at 12.5 µM. 310,000 compounds, 0.54% hits. AID 743445; in the data active = inhibition above about 50%
TDP2 inh – TDP2 (human) inhibition, absorbance primary screen | O95551 | recombinant TDP2, T5PNP hydrolysis, p-nitrophenol absorbance 415 nm | inhibition, % at 12.8 µM | 370,000 compounds, 0.34% hits | AID 720702;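 active = inhibition above the mean of all tested compounds plus 3 SD, set per campaign, cut at about 25% in these data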
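System – recombinant human TDP2 · Quantity – TDP2 enzyme at 120 nM final · Doses – single concentration, 12.8 µM nominal, with 1% DMSO · Incubation – 2 h at 37 °C · Measured by – epi absorbance of p-nitrophenol freed from T5PNP by hydrolysis · Read-out – % inhibition relative to enzyme-containing and enzyme-free wells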
MBD2 DNA inh – MBD2-methylated oligo binding inhibition; Q9UBB5; 370,000 compounds, 0.31% hits; inhibition, % at 4.4 µM; TR-FRET, MBD2 binding to methylated oligonucleotide; in the data active = inhibition above about 13%
CASP6 VEID inh – inhibitors of human caspase-6. AID 686996. purified caspase-6, Z-VEID-R110 cleavage fluorescence. inhibition, % at 12.5 µM. 350,000 compounds, 0.53% hits. P55212;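 active = mean inhibition across replicates at least about 35%, with every replicate also reaching that limit, limit read from the data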
Target sequence (P55212 24-179 limits assumed): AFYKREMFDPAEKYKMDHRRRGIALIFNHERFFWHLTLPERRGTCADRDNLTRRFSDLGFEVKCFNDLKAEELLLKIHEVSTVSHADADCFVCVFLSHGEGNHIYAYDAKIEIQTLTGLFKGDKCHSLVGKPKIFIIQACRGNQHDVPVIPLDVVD
Target sequence (P55212 194-293 limits assumed): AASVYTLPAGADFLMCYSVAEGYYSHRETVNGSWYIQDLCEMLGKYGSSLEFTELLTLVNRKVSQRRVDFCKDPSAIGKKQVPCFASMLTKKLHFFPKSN
AlphaScreen art – AlphaScreen assay artifact in NSD2 counter-screen | shares compounds with NSD2 HMT inh | AlphaScreen artifact counterscreen, preloaded methylated H4 peptide | AC35, µM (titrated, usually from 10 µM) | 1,500 compounds, 9.4% hits; call rule not given here
Each line names hits and unclear results; the compound was inactive in the other large screens (follow-up assays come after a bar, where shown).

COc1cccc(CNC(=O)[C@H]2[C@H](CO)[C@H]3Cn4c(cccc4=O)[C@@H]2N3C(=O)C2CCC2)c1	none (no result: LEDGF integ inh, UHRF1 binding, NSD2 HMT inh, TDP2 inh, MBD2 DNA inh)
COc1cc(CN2CCN(Cc3ccco3)CC2)cc(OC)c1	none
N#Cc1ccccc1OCC(=O)OCC(=O)N1CCN(C(=O)c2ccco2)CC1	NSD2 HMT inh 57 | AlphaScreen art inactive
O=C(CCCN1C(=O)/C(=C/c2ccccc2)SC1=S)Nc1ccc(C(=O)O)c(O)c1	NSD2 HMT inh 55 | AlphaScreen art inactive
CC(=O)c1cccc(NC(=O)CN(c2cccc(F)c2)S(C)(=O)=O)c1	none (no result: NSD2 HMT inh, CASP6 VEID inh)
CN1CCC(=NNC(=O)c2cn(-c3ccccc3)nc2-c2ccccc2)CC1	NSD2 HMT inh 53 | AlphaScreen art inactive
C=CCn1c(SCc2ccc3c(c2)OCO3)nc2scc(-c3ccco3)c2c1=O	NSD2 HMT inh 117 (no result: CASP6 VEID inh) | AlphaScreen art inactive
CCN(CC)CCCN(Cc1cc2cc3c(cc2[nH]c1=O)OCO3)C(=S)NCc1ccco1	NSD2 HMT inh 74 | AlphaScreen art inactive
COc1cccc(-c2ccc3c(c2)[C@H]2[C@H](CCN2C(=O)C2CCCC2)[C@@H](CO)N3)c1	none (no result: LEDGF integ inh, UHRF1 binding, NSD2 HMT inh, TDP2 inh, MBD2 DNA inh)
N=C1C(c2nc(-c3ccc(F)cc3)cs2)=C(O)CN1Cc1ccc(Cl)cc1	NSD2 HMT inh 128 (no result: CASP6 VEID inh) | AlphaScreen art inactive
Cc1ccc(F)cc1NC(=O)CN1C(=O)NC(C)(c2ccc3c(c2)OCCO3)C1=O (stereo not drawn)	none
C[C@@H]1CCCCO[C@H](CN(C)C(=O)Nc2ccc(F)cc2)[C@H](C)CN([C@H](C)CO)C(=O)c2cc(NC(=O)Cc3ccccc3)ccc2O1	none (no result: LEDGF integ inh, UHRF1 binding, NSD2 HMT inh, TDP2 inh, MBD2 DNA inh)
CCOc1ccccc1NC(=O)C(NCCc1ccc(OC)cc1)c1ccccc1 (stereo not drawn)	none
COc1ccc(C(=O)OCC(=O)c2cc(OC)ccc2OC)c(OC)c1	none (no result: CASP6 VEID inh)
Cc1nn(-c2cccc(Cl)c2)c2c1C(c1ccncc1)C(C#N)=C(N)O2 (stereo not drawn)	none (no result: CASP6 VEID inh)
C[C@@H]1CCCCO[C@H](CN(C)S(=O)(=O)c2ccccc2)[C@@H](C)CN([C@H](C)CO)C(=O)c2cc(NC(=O)CCC(F)(F)F)ccc2O1	none (no result: LEDGF integ inh, UHRF1 binding, NSD2 HMT inh, TDP2 inh, MBD2 DNA inh)
COc1ccc2c3c([nH]c2c1)[C@H](CO)N(Cc1ccncc1)CC31CN(Cc2ccc(-c3ccccn3)cc2)C1	none (no result: LEDGF integ inh, UHRF1 binding, NSD2 HMT inh, TDP2 inh, MBD2 DNA inh)
COc1cc(/C=C2\SC(N)=NC2=O)cc(Cl)c1O	NSD2 HMT inh 68 | AlphaScreen art inactive
CCN(CC)C(=O)COC(=O)C1=NN(c2cc(C)ccc2C)C(=O)CC1	NSD2 HMT inh 59 | AlphaScreen art inactive
Cc1cc(Cl)c(OCCN2C(=O)NC(C)(C)C2=O)c(Br)c1	NSD2 HMT inh 71 (no result: CASP6 VEID inh) | AlphaScreen art inactive
CCN(CC)CCCNc1nc(CN2CCOCC2)nc2sc3c(c12)CCC3	NSD2 HMT inh 54 | AlphaScreen art inactive
COc1cc(C(=O)NC(C)c2ccc3ccccc3c2)cc(Cl)c1O (stereo not drawn)	NSD2 HMT inh 74 | AlphaScreen art inactive
N#CC1=C(N)Oc2n[nH]c(-c3cccs3)c2C1c1ccccc1C(=O)O (stereo not drawn)	none
O=C(NCc1ccc(F)cc1)C1CCCN1S(=O)(=O)c1ccc(F)cc1 (stereo not drawn)	none
COc1ccc(NC(=O)CN2CCCC2c2cccs2)cc1S(=O)(=O)N1CCCCC1 (stereo not drawn)	none
COc1ccc(COC[C@]23Oc4ccccc4[C@H]([C@H]2COC(=O)c2ccc([N+](=O)[O-])cc2)N(C(=O)CC(C)=O)C(=O)N3C)cc1	none (no result: LEDGF integ inh, UHRF1 binding, NSD2 HMT inh, TDP2 inh, MBD2 DNA inh)
COc1ccc(S(=O)(=O)N(C)CC(=O)NCCN2CCOCC2)cc1Cl	NSD2 HMT inh 87 | AlphaScreen art inactive
CC(C)NCC#CCOc1ccc(Cl)cc1	NSD2 HMT inh 53 | AlphaScreen art inactive
c1cc(-c2ccoc2)n2ccnc2c1	NSD2 HMT inh 105 | AlphaScreen art inactive
COc1ccc(C2N(C(=O)C(F)(F)F)C(C)CN2S(=O)(=O)c2ccc(C)cc2)cc1 (stereo not drawn)	NSD2 HMT inh 86 | AlphaScreen art inactive
CCN(CC)S(=O)(=O)c1ccc(-c2cn3cc(Cl)ccc3n2)cc1	NSD2 HMT inh 77 | AlphaScreen art inactive
COc1ccc(NC2=CC(c3cccc(OC)c3)N(c3ccc(OC)cc3)C2=O)cc1 (stereo not drawn)	NSD2 HMT inh 52 (no result: CASP6 VEID inh) | AlphaScreen art inactive
COc1ccccc1/C=C/C(=O)Oc1cccc2cccnc12	none
C[C@@H]1CN([C@H](C)CO)C(=O)c2cc(NC(=O)Cc3ccccc3)ccc2O[C@@H](C)CCCCO[C@H]1CN(C)C(=O)CCC(F)(F)F	none (no result: LEDGF integ inh, UHRF1 binding, NSD2 HMT inh, TDP2 inh, MBD2 DNA inh)
